Compound activity: PubChem BioAssay, several laboratories
Most compounds without a hit are left out; they make up all but 5% or so of the library.
UPR XBP1 act – activators of adaptive XBP1 UPR arm, primary screen, cell-based, CHO-XBP1 luciferase reporter, luminescence, uHTS; IRE1-XBP1 UPR activation; percent of tunicamycin response, DMSO as zero; activation, % at 20 µM; 330,000 tested, 0.33% active;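 active = versus positive control, 20 µM dose yields 30% or more activation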
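Material: CHO cell line with stable XBP1 luciferase reporter; schedule: 16-18 h cell attachment at 37 °C, then 6 h compound exposure; signal: glow luminescence from Steady-Glo reagent; medium: serum-containing F12 medium, 10% FBS; benchmarks: tunicamycin 10 µg/mL and vehicle-only wells; read-out: percent activation relative to tunicamycin reference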
CSC inhib – cancer stem cell viability inhibitors, primary screen, luminescence | cancer stem cell-like cells viability | inhibition, % at 7.5 µM | 300,000 tested, 1.1% active; in the data active = inhibition above about 75%; tested in HMLE shEcad cells
T cruzi repl – inhibitors of intracellular T. cruzi growth, primary screen, luminescence, NIH3T3 host cells | T. cruzi beta-gal in NIH3T3, 90 h | inhibition, % (no concentration beside the values) | 300,000 tested, 1.4% active | AID 1885, 2009;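 active = mean inhibition across valid replicates above about 55%, limit read from the data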;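 note: signal also drops with host cell toxicity which is not excluded here; higher percent means less beta-gal luminescence so fewer parasites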
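System – NIH/3T3 host cells with β-galactosidase reporter T. cruzi · Doses – single 50 nL compound addition per well in DMSO · Reagent – 5000 T. cruzi trypomastigotes/well · Medium – Low-serum DMEM with 2% FBS · Timing – ≥90 h infection period, 3 h prior cell attachment · Evaluation – parasite load inhibition, % · Technique – GalScreen luminescence, 60 min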
Mdm2-MdmX inh – inhibitors of human Mdm2-MdmX association, primary screen, cell-based, luminescence, split luciferase, SaOS-2, uHTS; AID 485346, 2010; SaOS-2 split-luciferase Mdm2/MdmX complementation; inhibition, % at 8 µM; Protein Mdm4 (Homo sapiens) + E3 ubiquitin-protein ligase Mdm2 (Homo sapiens), …; 330,000 tested, 3% active;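 active = inhibition of at least 50% at 8 µM in the primary screen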
UPR CHOP act – activators of apoptotic CHOP UPR arm, primary screen, cell-based, CHO-CHOP luciferase reporter, luminescence, uHTS; UPR activation; percent of tunicamycin response over DMSO baseline; activation, % at 10 µM; 330,000 tested, 0.34% active;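 active = at 10 µM dose, activation of 40% or more, normalized to positive control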
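Assay system: CHO cells with stable CHOP pathway luciferase reporter; Buffer or medium: F12 plus 10% serum; Times: 16-18 h cell attachment, then 6 h compound exposure, 37 °C; Signal: luciferase luminescence; Read-out basis: percent activation relative to tunicamycin control; Control set: tunicamycin high control, DMSO low control.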
Beta apoptosis – inhibitors of cytokine-induced beta cell apoptosis, primary screen, luminescence; INS-1E cytokine-induced death, ATP luminescence, 48 h; percent of positive-control rescue, neutral wells zero; protection from apoptosis, % (test concentration not listed); 300,000 tested, 0.8% active; AID 435005, 2010;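 active = Every replicate reaches about 75%, or at least half do and their mean reaches it too, limit read from the data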;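 note: higher means more ATP so stronger rescue from cytokine killing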
Mdm2-MdmX conf – Mdm2-MdmX complex disruptors, retested hits, confirmation, luminescence, single concentration | shares compounds with Mdm2-MdmX inh | Mdm2-MdmX binding, luminescent assay | inhibition, % at 8 µM | 10,000 tested, 55% active | AID 489028, 2010; in the data active = inhibition above about 40%
Full FLuc ctr – full-length luciferase signal inhibition, confirmation, counter-screen for Mdm2/MdmX interaction inhibitor project, cell-based, single concentration, SaOS-2; SaOS-2 full-length luciferase counterscreen, luminescence; 6,200 tested, 77% active; shares compounds with Mdm2-MdmX inh; AID 504607, 2011; inhibition, % at 8 µM;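 active = mean inhibition at 8 µM reaching about 37%, which flags the compound as non-specific, limit read from the data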;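 note: p53-null SaOS-2 cells with luciferase driven by a doxycycline-inducible promoter; compound on cells about two nights before reading with doxycycline added after day one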
A number is an active result; n = inactive; u = inconclusive; x = no result given.

SMILES	UPR XBP1 act	CSC inhib	T cruzi repl	Mdm2-MdmX inh	UPR CHOP act	Beta apoptosis	Mdm2-MdmX conf	Full FLuc ctr
O=C1C=C(c2ccc3cc[nH]c3c2)C[C@@H](c2ccc3c(c2)OCO3)C1	n	n	x	56.7	n	n	56.6	52.6
O=C(NCc1nnnn1-c1ccc(F)c(F)c1)c1ccc(S(=O)(=O)N2CCOCC2)cc1	n	n	n	n	n	n	x	x
CSc1nc(SCC(=O)NCc2ccco2)c2c3c(sc2n1)COC(C)(C)C3	n	x	n	50.7	n	n	40.8	67.9
COc1ccc(-c2cccc(-c3cc(=O)oc4cc5c(cc34)OCO5)c2)cc1	n	x	x	54	n	x	n	x
CCOC(=O)/C(=C/c1ccc(OC(=O)c2ccncc2)cc1)C(C)=O	n	n	n	n	n	n	x	x
Cc1nn(-c2ccccc2)c(C)c1/C=N/NC(=O)c1cc(-c2ccc(Cl)s2)[nH]n1	n	n	n	56	n	n	59	49
O=C(Nc1ccc(N2CCOCC2)c(Cl)c1)c1c(F)c(F)c(F)c(F)c1F	n	n	n	56.9	n	n	45.6	45.1
O=C(Nc1ccnn1C1CCN(Cc2ccn[nH]2)CC1)c1ccccc1	n	n	n	n	n	n	x	x
Cc1cccc(N2CC(C(=O)Nc3nnc(SCC(=O)N4CCOCC4)s3)CC2=O)c1 (stereo not drawn)	n	n	n	n	n	n	x	x
O=C(NCCc1ccccc1)c1ccc2c(c1)OCO2	n	n	n	66.5	n	n	57.0	51.6
COc1cc(OC)c2c(-c3cccc(-c4ccc(O)cc4)c3)cc(=O)oc2c1	n	x	x	73	n	x	56	43
O=C(CSc1nnc(-c2cccs2)n1-c1ccccc1)Nc1ccccc1	n	n	n	69	n	n	n	x
O=C(O)c1ccc(/C=N/NC(=O)c2cc(-c3ccc4c5c(cccc35)CC4)n[nH]2)cc1	n	n	n	n	n	n	x	x
CC1(C)Cc2c(sc(NC(=O)c3ccc4ncsc4c3)c2C(N)=O)C(C)(C)N1	n	n	n	75	n	n	n	x
CN(C(=O)CSc1nc(-c2cccs2)nc2ccccc12)C1CCS(=O)(=O)C1 (stereo not drawn)	n	n	x	n	n	n	x	x
Cc1cc(C(=O)CSc2ccc(F)cc2)cc(C)c1OC(=S)N(C)C	n	x	n	58	n	n	84	107
Cc1ccc(-c2nc3ncccc3o2)cc1NC(=O)c1sc2ccccc2c1Cl	n	n	n	82.9	n	n	n	x
N/C(=N\OC(=O)c1cccc2ccccc12)c1ccncc1	n	n	n	51	n	n	n	x
COC(=O)c1ccc(/C=C/c2ccc3cccc(OC)c3n2)cc1	n	n	n	n	n	n	x	x
COc1cccc(C(=O)NCCS(=O)(=O)N(C)Cc2ccccc2)c1	n	n	n	n	n	n	x	x
COc1ccc(C(C(=O)NC2CCCCC2)N(CC2CCCO2)C(=O)CNC(=O)c2ccco2)cc1 (stereo not drawn)	n	n	n	n	n	n	x	x
N#Cc1c2ccc([N+](=O)[O-])cc2[n+]([O-])n1-c1ccccc1	n	x	x	77	n	101	n	x
CCCOc1ccccc1N/C(=N/c1nc(C)cc(C)n1)NC(=O)COc1ccc(OC)cc1	n	n	n	56	n	n	n	x
Cc1ccc(C2(C)NC(=O)N(CC(=O)Nc3nc(-c4ccccn4)cs3)C2=O)cc1 (stereo not drawn)	n	n	u	59	n	x	49	64
Cc1ccc(F)c([C@H]2C3C=CCC(c4ccccc4)C3C(=O)N2Cc2ccccc2)c1 (stereo partly drawn)	n	121.6	n	57.6	n	109.1	n	x
COc1cc(OC)c2c(-c3cccc(-c4ccc(N(C)C)cc4)c3)cc(=O)oc2c1	n	x	x	67	n	x	56	103
